From ChEMBL document CHEMBL2384922, “Synthesis and evaluation of carbamoylmethylene linked prodrugs of BMS-582949, a clinical p38α inhibitor” (Bioorg Med Chem Lett, 2013)
≈ marks a conversion by molar mass, not a printed value. Values belong to the molecule of their own block, whether it stands above or below them.

What was measured:
[1] = Aqueous solubility of the compound at pH 6.5; format: physicochemical
[2] = Half life of the compound at pH 7.4 at 37 degC by solution stability test; format: physicochemical; conditions: buffer
Outline: (§1)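 Chemical stability in aqueous solution at 37 °C, at pH 1.0 or pH 7.4. Half-life determined for each condition, in hours.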

[3] = Aqueous solubility of the compound at pH 1; format: physicochemical
[4] = Half life of the compound at pH 1 at 37 degC by solution stability test; format: physicochemical; conditions: buffer; outline: as §1
Rattus norvegicus [5] = experiment: AUC (0 to 24 hrs) in rat assessed as parent compound BMS-582949 at 142 mg/kg, po administered in 0.75% methocel vehicle as suspension; format: ADME, organism-based, Plasma; set-up: time < 24 hr, dose 142 mg/kg, route oral; conditions: in vivo
Outline: (§2)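 Oral dosing to rats as a methocel suspension. Prodrug given at 142 mpk (equivalent to 100 mpk of parent); parent given at 100 mpk. Parent drug measured in plasma over 24 h, giving Cmax, Tmax and AUC0–24h. The prodrug itself was also monitored in plasma.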

Rattus norvegicus [6] = experiment: Cmax in rat assessed as parent compound BMS-582949 at 142 mg/kg, po administered in 0.75% methocel vehicle as suspension; format: ADME, organism-based; set-up: dose 142 mg/kg, route oral; conditions: in vivo; outline: as §2
Rattus norvegicus [7] = experiment: Tmax in rat assessed as parent compound BMS-582949 at 142 mg/kg, po administered in 0.75% methocel vehicle as suspension; format: ADME, organism-based; set-up: dose 142 mg/kg, route oral; conditions: in vivo; outline: as §2
Rattus norvegicus [8] = experiment: AUC (0 to 24 hrs) in rat assessed as parent compound BMS-582949 at 14.2 mg/kg, po administered in 1:1 PEG 300/water as vehicle; format: ADME, organism-based, Plasma; set-up: time < 24 hr, dose 14.2 mg/kg, route oral; conditions: in vivo
Outline: (§3)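 Oral dosing to rats as a solution in 1:1 PEG 300/water. Prodrug given at 14.2 mpk (equivalent to 10 mpk of parent); parent given at 10 mpk. Plasma levels of the parent drug measured over 24 h, giving Cmax, Tmax and AUC0–24h. The prodrug itself was also monitored in plasma.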

Rattus norvegicus [9] = experiment: Tmax in rat assessed as parent compound BMS-582949 at 14.2 mg/kg, po administered in 1:1 PEG 300/water as vehicle; format: ADME, organism-based; set-up: dose 14.2 mg/kg, route oral; conditions: in vivo; outline: as §3
Rattus norvegicus [10] = experiment: Cmax in rat assessed as parent compound BMS-582949 at 14.2 mg/kg, po administered in 1:1 PEG 300/water as vehicle; format: ADME, organism-based; set-up: dose 14.2 mg/kg, route oral; conditions: in vivo; outline: as §3
[11] = Aqueous solubility of the compound at pH 3.1; format: physicochemical
[12] = Aqueous solubility of the compound at pH 4.6; format: physicochemical
[13] = Half life of the compound at pH 7.5 at 25 degC by solution stability test; format: physicochemical; conditions: buffer
[14] = AUC (0 to 24 hrs) in rat at 100 mg/kg, po administered in 0.75% methocel vehicle as suspension; format: ADME, organism-based; set-up: time < 24 hr, dose 100 mg/kg, route oral; conditions: plasma; outline: as §2
[15] = Cmax in rat at 100 mg/kg, po administered in 0.75% methocel vehicle as suspension; format: ADME, organism-based; set-up: dose 100 mg/kg, route oral; conditions: in vivo; outline: as §2
[16] = Tmax in rat at 100 mg/kg, po administered in 0.75% methocel vehicle as suspension; format: ADME, organism-based; set-up: dose 100 mg/kg, route oral; conditions: in vivo; outline: as §2
[17] = Cmax in rat at 10 mg/kg, po administered with 1:1 PEG 300/water as vehicle; format: ADME, organism-based; set-up: dose 10 mg/kg, route oral; conditions: in vivo; outline: as §3
[18] = AUC (0 to 24 hrs) in rat at 10 mg/kg, po administered with 1:1 PEG 300/water as vehicle; format: ADME, organism-based; set-up: time < 24 hr, dose 10 mg/kg, route oral; conditions: plasma; outline: as §3
[19] = Tmax in rat at 10 mg/kg, po administered with 1:1 PEG 300/water as vehicle; format: ADME, organism-based; set-up: dose 10 mg/kg, route oral; conditions: in vivo; outline: as §3

AUC (Rattus norvegicus [5]): 213.9 µM·h
Cmax (Rattus norvegicus [6]): 21.1 µM
Tmax (Rattus norvegicus [7]): 6 h
AUC (Rattus norvegicus [8]): 52 µM·h
Tmax (Rattus norvegicus [9]): 4 h
Cmax (Rattus norvegicus [10]): 4.6 µM
solubility [11]: 105 µg/mL (≈ 181 µM)
solubility [12]: 367 µg/mL (≈ 634 µM)
solubility [1]: 883 µg/mL (≈ 1530 µM)
half-life [2]: 38.5 h
solubility [3]: 1180 µg/mL (≈ 2040 µM)
half-life [4]: 79.4 h
SMILES: CCCN(C(=O)OCOC(=O)/C=C/C(=O)O)C(=O)c1cn2ncnc(Nc3cc(C(=O)NC4CC4)ccc3C)c2c1C

half-life [2]: < 0.25 h
half-life [4]: 8.5 h
SMILES: CCCNC(=O)c1cn2ncnc(N(C(=O)OCOP(=O)(O)O)c3cc(C(=O)NC4CC4)ccc3C)c2c1C

half-life [2]: < 0.25 h
half-life [4]: 26.8 h
SMILES: CCCN(C(=O)OCOP(=O)(O)O)C(=O)c1cn2ncnc(Nc3cc(C(=O)NC4CC4)ccc3C)c2c1C

half-life [2]: < 0.25 h
half-life [4]: 20.5 h
SMILES: CCCNC(=O)c1cn2ncnc(Nc3cc(C(=O)N(C(=O)OCOP(=O)(O)O)C4CC4)ccc3C)c2c1C

half-life [2]: < 0.25 h
half-life [4]: 3.2 h
SMILES: CCCN(C(=O)OCOC(=O)[C@H](C)N)C(=O)c1cn2ncnc(Nc3cc(C(=O)NC4CC4)ccc3C)c2c1C.Cl.Cl

AUC(0-t) at 24 h [14]: 5.6 µM·h
Cmax [15]: 0.8 µM
Tmax [16]: 1.7 h
Cmax [17]: 6.5 µM
AUC(0-t) at 24 h [18]: 53.3 µM·h
Tmax [19]: 1 h
SMILES: CCCNC(=O)c1cn2ncnc(Nc3cc(C(=O)NC4CC4)ccc3C)c2c1C [BMS-582949]

Further lines, the molecule ahead of its results:

SMILES: CCCNC(=O)c1cn2ncnc(Nc3cc(C(=O)N(C(=O)OCOC(=O)/C=C/C(=O)O)C4CC4)ccc3C)c2c1C
solubility [1]: 1570 µg/mL (≈ 2710 µM)
half-life [2]: 21.8 h
solubility [3]: 166 µg/mL (≈ 287 µM)
half-life [4]: 34.5 h

SMILES: COc1ccc(CCNC(=O)OCOP(=O)(O)O)cc1OC
half-life [13]: 1150 h

SMILES: O=C(OCOP(=O)(O)O)OC1Cc2ccccc2C1
half-life [13]: 0.967 h

SMILES: CCCNC(=O)c1cn2ncnc(Nc3cc(C(=O)N(C(=O)OCOC(=O)[C@H](C)N)C4CC4)ccc3C)c2c1C.Cl
half-life [2]: < 0.25 h
half-life [4]: 3 h

SMILES: CCCNC(=O)c1cn2ncnc(N(C(=O)OCOC(=O)/C=C/C(=O)O)c3cc(C(=O)NC4CC4)ccc3C)c2c1C
solubility [1]: 1150 µg/mL (≈ 1990 µM)
half-life [2]: 14.6 h
solubility [3]: 8 µg/mL (≈ 13.8 µM)
half-life [4]: 129 h

SMILES: CCCNC(=O)c1cn2ncnc(N(C(=O)OCOC(=O)[C@H](C)N)c3cc(C(=O)NC4CC4)ccc3C)c2c1C.Cl.Cl
half-life [2]: < 0.25 h
half-life [4]: 3.2 h
